Source: ChEMBL document CHEMBL4513216, “Probing the Open Global Health Chemical Diversity Library for Multistage-Active Starting Points for Next-Generation Antimalarials” (ACS Infect Dis, 2020)

Experiment: Toxicity liver stage against HepG2, at 10uM
Type: cell-based
Parameters: test concentration 10 uM, cell line HepG2-A16-CD81EGFP
Settings: human, HepG2-A16-CD81EGFP cells; read-out: INHIBITION
Summary of the method: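 Uninfected HepG2-A16-CD81EGFP cells, 3 × 10^3 per well, 1536-well, plated on prespotted compound at 10 μM final, parasite-free screening media added to match infected plates; puromycin 10 μM positive, DMSO 0.5% negative; run in parallel with 48 h PbLuc assay at 37 °C, 5% CO2; viability by CellTiter-Glo luminescence, normalized to controls.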
`COc1cc2c(cc1CN1C[C@@H](CN3CCOCC3)[C@@H](CO)C1)CCC2` showed a cytotoxicity at 10 µM of -2.37%. For `C=C(C)COc1cccc(CNC(COC)c2ccnn2C)c1` (stereo unspecified), the cytotoxicity at 10 µM was -3.57%. Compound `O=C(c1c[nH]c(=O)[nH]1)N1CCCC2(CCC(=O)N(C3CCCC3)C2)C1` (stereo unspecified) has a cytotoxicity at 10 µM of -3.74%. `CCC(Nc1ncnc2sc(C(=O)O)c(C)c12)c1ccnn1C` (stereo unspecified) gave a cytotoxicity at 10 µM of 0.512%. Compound `CC(=O)c1cc(C(=O)N2CCC(CC(C)C)C2)c(=O)[nH]c1C` (stereo unspecified) has a cytotoxicity at 10 µM of 4.4%. With `CCOc1ccccc1CN(CC)Cc1ccc(S(=O)(=O)NC)cc1` the cytotoxicity at 10 µM was -0.943%. In the case of `Cc1cc(C)cc(-n2ncc3c2CCCC3N)c1` (stereo unspecified), the cytotoxicity at 10 µM is reported as 7.63%. `CCn1cnnc1CN(C)C(=O)c1cc(COc2cccc(F)c2)[nH]n1` gave a cytotoxicity at 10 µM of 12.3%. `Cc1[nH]c2c(F)cccc2c1CC(=O)N1CCN(C2CCSCC2)CC1` showed a cytotoxicity at 10 µM of 4.82%. `Cc1nc(CNC(=O)c2cc(Cn3ccnc3C(C)C)[nH]n2)sc1C` gave a cytotoxicity at 10 µM of 2.99%. `CN(C)C(C(=O)N1CC(Oc2ccccc2F)C1)c1ccc(F)cc1` (stereo unspecified) gave a cytotoxicity at 10 µM of 1.28%. `CC(C)=CCN1CC2(CCN(Cc3cccc(C#N)c3)CC2)CC1=O` showed a cytotoxicity at 10 µM of -4.39%. Compound `Cc1ccc(C)c(C(=O)N2CCOC(CCN(C)C)C2)c1` (stereo unspecified) has a cytotoxicity at 10 µM of -0.63%. `COCC1(NC(=O)Nc2nc(C)ns2)CCCC1` gave a cytotoxicity at 10 µM of 0.512%. `O=C1CN(Cc2cc(O)c3cccc(F)c3n2)CCN1C1CCCC1` gave a cytotoxicity at 10 µM of 4.45%. Compound `O=C(NCc1cn2cccnc2n1)C1CC(=O)N(Cc2ccccn2)C1` (stereo unspecified) has a cytotoxicity at 10 µM of 2.69%. In the case of `O=C(c1ccon1)N1CCc2ncnc(NCc3ccccn3)c2CC1`, the cytotoxicity at 10 µM is reported as 0.436%. Work on `Cc1nc2ccc(-n3ncnc3[C@@H]3CCCN3S(C)(=O)=O)cc2s1` yielded a cytotoxicity at 10 µM of -11.5%. For `CN(CC1=CCCN(CCc2ccccn2)C1)C(=O)c1ccco1`, the cytotoxicity at 10 µM was 1.7%. For `CCn1cc(-c2cc(-c3cc(CC(=O)O)cs3)nc(N)c2C#N)c(C)n1`, the cytotoxicity at 10 µM was 1.16%. `CN(C)CCN1CC2(CCCN(c3ncc(Cl)cc3F)C2)CCC1=O` (stereo unspecified) gave a cytotoxicity at 10 µM of -13.6%. In the case of `COc1cc(OC)cc(-c2cccc3c2OC(CN)C3)c1` (stereo unspecified), the cytotoxicity at 10 µM is reported as -53%. With `Cc1cc(C(=O)NCCC2CCN(C)CC2)ccc1N(C)S(C)(=O)=O` the cytotoxicity at 10 µM was 5.82%. In the case of `CCNc1ncc(C(=O)NC2CCSC2)cn1` (stereo unspecified), the cytotoxicity at 10 µM is reported as -8.85%. In the case of `CC(O)CN1CCN(Cc2cccc(C(=O)N3CCCCC3)c2)CC1` (stereo unspecified), the cytotoxicity at 10 µM is reported as -4.83%. For `Cc1cnn(CC2CCCN2Cc2cn3ccsc3n2)c1` (stereo unspecified), the cytotoxicity at 10 µM was -1.75%. Compound `CC(C)c1noc(CCC(=O)N2CCN(Cc3ccncc3)CC2)n1` has a cytotoxicity at 10 µM of -9.08%. With `N#CC1(NC(=O)CN2CCC(c3ccnn3CCO)CC2)CCCC1` the cytotoxicity at 10 µM was 2.85%. `CN(Cc1cccc(F)c1)C(=O)CN1CCOC(Cn2cncn2)C1` (stereo unspecified) gave a cytotoxicity at 10 µM of -2.09%. Compound `Cc1ccc(-c2nnc(CNCCn3cccn3)o2)cc1` has a cytotoxicity at 10 µM of -26.1%. With `Cc1nc(C)n(CC2CCCN2CCOc2cccc(F)c2)n1` (stereo unspecified) the cytotoxicity at 10 µM was -0.945%. Work on `CCc1nc(C2CCCN2C(=O)c2cnc[nH]2)no1` (stereo unspecified) yielded a cytotoxicity at 10 µM of -13.6%. With `CNc1snc(C)c1C(=O)N1CCCC(n2ccnc2C)C1` (stereo unspecified) the cytotoxicity at 10 µM was -14.1%. `Cc1cnn(C2CCCN(C(=O)c3cc(Cl)c4c(c3)OCO4)C2)c1` (stereo unspecified) gave a cytotoxicity at 10 µM of -5.25%. Compound `O=C(NC1CC1)C1CCN(c2snc3ccccc23)CC1` has a cytotoxicity at 10 µM of -5.43%. In the case of `Cn1ccc(CN2CCC(OCCc3ccccc3)CC2)cc1=O`, the cytotoxicity at 10 µM is reported as -4.43%. In the case of `Cc1cc(C(=O)N2CCCCC2C)ccc1NCC(=O)N1CCOCC1` (stereo unspecified), the cytotoxicity at 10 µM is reported as 4.08%. `CN1CCN(c2cc(CNC(=O)c3ccc(=O)n(C)c3)ccn2)CC1` gave a cytotoxicity at 10 µM of -6.95%. Work on `Cn1cc(Cl)cc1C(=O)N1CCN(Cc2ccsc2)CC1` yielded a cytotoxicity at 10 µM of -2.86%. `CCn1ncc2c1CCCC2NCc1ccc(OC)c(C)c1` (stereo unspecified) showed a cytotoxicity at 10 µM of -8%. `COCCN1CCN(Cc2cccc(C(N)=O)c2)CC1C` (stereo unspecified) gave a cytotoxicity at 10 µM of 0.794%. In the case of `Cc1cc(C(=O)NCc2ccc(N3CCCC(C(N)=O)C3)cc2)[nH]n1` (stereo unspecified), the cytotoxicity at 10 µM is reported as 4.23%. For `O=C(NCC(F)(F)F)C1CSCN1S(=O)(=O)c1ccc(F)cc1` (stereo unspecified), the cytotoxicity at 10 µM was 1.85%. Compound `N#Cc1ccc(N2CC3(CCN(c4nccs4)C3)C2)nc1` has a cytotoxicity at 10 µM of -12.5%. For `CCOCc1cnc2n1CCN(C(=O)Cc1ccccn1)C2C` (stereo unspecified), the cytotoxicity at 10 µM was 8.04%. In the case of `c1csc(CN2CCCn3cnc(COCC4CC4)c3C2)n1`, the cytotoxicity at 10 µM is reported as 9.7%. For `O=C(c1cnccn1)N1CC[C@@H]2CO[C@@H](CN3CCCC3)[C@@H]2C1`, the cytotoxicity at 10 µM was -1.19%. With `COCC(=O)NCc1cc(=O)n2c(n1)CN(CC1CCOC1)CCC2` (stereo unspecified) the cytotoxicity at 10 µM was 1.47%. In the case of `CCOCC1c2c(cnn2C)CCN1C(=O)c1cc(C)on1` (stereo unspecified), the cytotoxicity at 10 µM is reported as -81.9%. `CN(C)Cc1cnc2n1CCN(C(=O)Cc1cccc(F)c1)CC2` showed a cytotoxicity at 10 µM of -11.7%. `Cc1ccc(OCC(=O)N2C[C@@H]3CN(C)CCO[C@@H]3C2)cc1` gave a cytotoxicity at 10 µM of -0.204%. Work on `CN1CCN(C(=O)c2nc3c(s2)CCCN3C(=O)C2CC2)CC1` yielded a cytotoxicity at 10 µM of 1.82%. With `COC(=O)CCC(=O)N1CCCC2(CCCN2Cc2cccc(F)c2)C1` (stereo unspecified) the cytotoxicity at 10 µM was -104%. `CC(C)CN1CCCC12CCN(c1nncs1)C2` (stereo unspecified) showed a cytotoxicity at 10 µM of 1.81%. For `CN(C)C(=O)NC1COC2(CCN(Cc3ccccc3)CC2)C1` (stereo unspecified), the cytotoxicity at 10 µM was 4.14%. `CCNc1ncc(C(=O)NC2CCC(n3cnnc3)CC2)cn1` (stereo unspecified) showed a cytotoxicity at 10 µM of 9.45%.
